Test results reported in ChEMBL document CHEMBL4680156, “Discovery of novel pyrido-pyrrolidine hybrid compounds as alpha-glucosidase inhibitors and alternative agent for control of type 1 diabetes” (Eur J Med Chem, 2020).
Activity calls are given as the source filed them. The rule behind the calls is not given here.

Columns and labels:
[1] = Inhibition of Saccharomyces cerevisiae alpha-glucosidase using PNPG as substrate incubated for 10 mins by spectrophotometric method
[2] = molecular target: T1, Alpha-mannosidase (Canavalia ensiformis) (UniProt C0HJB3); assay: Inhibition of jack bean alpha-mannosidase at 1 mM using […] as substrate incubated for 10 mins by spectrophotometric method
T1 sequence (whole entry): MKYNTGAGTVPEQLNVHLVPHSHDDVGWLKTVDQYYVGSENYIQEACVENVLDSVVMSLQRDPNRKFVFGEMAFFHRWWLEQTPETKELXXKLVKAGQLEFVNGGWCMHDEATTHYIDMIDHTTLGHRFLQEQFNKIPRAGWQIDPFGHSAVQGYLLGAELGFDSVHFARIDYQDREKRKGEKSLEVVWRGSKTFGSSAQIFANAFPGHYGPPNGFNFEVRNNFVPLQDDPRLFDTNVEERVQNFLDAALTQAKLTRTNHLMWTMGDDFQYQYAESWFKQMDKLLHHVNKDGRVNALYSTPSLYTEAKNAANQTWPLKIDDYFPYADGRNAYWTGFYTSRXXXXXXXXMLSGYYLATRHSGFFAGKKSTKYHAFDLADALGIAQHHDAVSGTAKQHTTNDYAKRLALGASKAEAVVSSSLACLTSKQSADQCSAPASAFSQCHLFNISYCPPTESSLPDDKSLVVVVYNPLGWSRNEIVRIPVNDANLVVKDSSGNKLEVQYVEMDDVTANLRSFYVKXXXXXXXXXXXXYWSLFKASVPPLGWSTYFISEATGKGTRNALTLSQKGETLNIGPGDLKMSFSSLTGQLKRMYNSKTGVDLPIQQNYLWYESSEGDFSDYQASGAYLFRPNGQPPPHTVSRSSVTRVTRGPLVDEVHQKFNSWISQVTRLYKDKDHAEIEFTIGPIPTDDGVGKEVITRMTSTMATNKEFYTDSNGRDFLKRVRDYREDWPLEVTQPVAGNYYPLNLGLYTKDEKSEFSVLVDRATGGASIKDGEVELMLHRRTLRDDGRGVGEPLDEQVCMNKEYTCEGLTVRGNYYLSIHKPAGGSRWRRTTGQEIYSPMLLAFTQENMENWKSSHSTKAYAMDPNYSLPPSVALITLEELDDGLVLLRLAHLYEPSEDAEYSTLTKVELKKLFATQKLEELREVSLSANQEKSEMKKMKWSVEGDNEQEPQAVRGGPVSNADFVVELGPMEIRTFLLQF

[3] = molecular target: T2, Tissue alpha-L-fucosidase (Bos taurus) (UniProt Q2KIM0); assay: Inhibition of bovine kidney alpha-fucosidase at 1 mM using […] as substrate incubated for 10 mins by spectrophotometric method
T2 sequence (whole entry): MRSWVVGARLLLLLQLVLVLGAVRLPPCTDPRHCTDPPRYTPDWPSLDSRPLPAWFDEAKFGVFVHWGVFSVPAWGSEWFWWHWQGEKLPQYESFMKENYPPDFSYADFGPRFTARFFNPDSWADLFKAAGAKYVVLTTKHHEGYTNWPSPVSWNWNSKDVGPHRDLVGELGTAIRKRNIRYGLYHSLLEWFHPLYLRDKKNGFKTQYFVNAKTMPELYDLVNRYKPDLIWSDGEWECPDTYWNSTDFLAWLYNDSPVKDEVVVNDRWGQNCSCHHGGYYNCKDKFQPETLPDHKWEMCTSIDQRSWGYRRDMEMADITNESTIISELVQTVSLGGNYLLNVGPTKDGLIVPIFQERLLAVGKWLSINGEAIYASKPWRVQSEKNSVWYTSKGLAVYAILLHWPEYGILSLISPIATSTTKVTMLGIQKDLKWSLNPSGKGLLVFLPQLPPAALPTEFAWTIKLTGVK

[4] = system: Saccharomyces cerevisiae; assay: Inhibition of Saccharomyces cerevisiae alpha-glucosidase at 1 mM using PNPG as substrate incubated for 10 mins by spectrophotometric method
[5] = molecular target: T3, Tissue alpha-L-fucosidase (Bos taurus, UniProt Q2KIM0); assay: Inhibition of bovine kidney alpha-fucosidase using […] as substrate incubated for 10 mins by spectrophotometric method
T3 sequence (Q2KIM0 whole entry): T2 sequence (whole entry)

[6] = molecular target: T4, Alpha-mannosidase (Canavalia ensiformis, UniProt C0HJB3); assay: Inhibition of jack bean alpha-mannosidase using […] as substrate incubated for 10 mins by spectrophotometric method
T4 sequence (C0HJB3 whole entry): T1 sequence (whole entry)

[7] = Inhibition of rice alpha-glucosidase; parameters: species or system Oryza sativa
[8] = Inhibition of fungi maltase
Method in brief: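 Yeast α-glucosidase, 0.1 IU per well, was added to 2 mM 4-nitrophenyl α-D-glucopyranoside in 10 mM potassium phosphate pH 7.2, with compound from DMSO at 2–10 μM. Plates ran 10 min at 37 °C and were read at 430 nm. Inhibition was calculated against a buffer control, and IC50 came from three independent assays run in triplicate.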

[9] = molecular target: Maltase-glucoamylase (Homo sapiens, UniProt O43451); assay: Inhibition of alpha-glucosidase (unknown origin) using sucrose as substrate incubated for 30 mins
Sequence of Maltase-glucoamylase (O43451 whole entry): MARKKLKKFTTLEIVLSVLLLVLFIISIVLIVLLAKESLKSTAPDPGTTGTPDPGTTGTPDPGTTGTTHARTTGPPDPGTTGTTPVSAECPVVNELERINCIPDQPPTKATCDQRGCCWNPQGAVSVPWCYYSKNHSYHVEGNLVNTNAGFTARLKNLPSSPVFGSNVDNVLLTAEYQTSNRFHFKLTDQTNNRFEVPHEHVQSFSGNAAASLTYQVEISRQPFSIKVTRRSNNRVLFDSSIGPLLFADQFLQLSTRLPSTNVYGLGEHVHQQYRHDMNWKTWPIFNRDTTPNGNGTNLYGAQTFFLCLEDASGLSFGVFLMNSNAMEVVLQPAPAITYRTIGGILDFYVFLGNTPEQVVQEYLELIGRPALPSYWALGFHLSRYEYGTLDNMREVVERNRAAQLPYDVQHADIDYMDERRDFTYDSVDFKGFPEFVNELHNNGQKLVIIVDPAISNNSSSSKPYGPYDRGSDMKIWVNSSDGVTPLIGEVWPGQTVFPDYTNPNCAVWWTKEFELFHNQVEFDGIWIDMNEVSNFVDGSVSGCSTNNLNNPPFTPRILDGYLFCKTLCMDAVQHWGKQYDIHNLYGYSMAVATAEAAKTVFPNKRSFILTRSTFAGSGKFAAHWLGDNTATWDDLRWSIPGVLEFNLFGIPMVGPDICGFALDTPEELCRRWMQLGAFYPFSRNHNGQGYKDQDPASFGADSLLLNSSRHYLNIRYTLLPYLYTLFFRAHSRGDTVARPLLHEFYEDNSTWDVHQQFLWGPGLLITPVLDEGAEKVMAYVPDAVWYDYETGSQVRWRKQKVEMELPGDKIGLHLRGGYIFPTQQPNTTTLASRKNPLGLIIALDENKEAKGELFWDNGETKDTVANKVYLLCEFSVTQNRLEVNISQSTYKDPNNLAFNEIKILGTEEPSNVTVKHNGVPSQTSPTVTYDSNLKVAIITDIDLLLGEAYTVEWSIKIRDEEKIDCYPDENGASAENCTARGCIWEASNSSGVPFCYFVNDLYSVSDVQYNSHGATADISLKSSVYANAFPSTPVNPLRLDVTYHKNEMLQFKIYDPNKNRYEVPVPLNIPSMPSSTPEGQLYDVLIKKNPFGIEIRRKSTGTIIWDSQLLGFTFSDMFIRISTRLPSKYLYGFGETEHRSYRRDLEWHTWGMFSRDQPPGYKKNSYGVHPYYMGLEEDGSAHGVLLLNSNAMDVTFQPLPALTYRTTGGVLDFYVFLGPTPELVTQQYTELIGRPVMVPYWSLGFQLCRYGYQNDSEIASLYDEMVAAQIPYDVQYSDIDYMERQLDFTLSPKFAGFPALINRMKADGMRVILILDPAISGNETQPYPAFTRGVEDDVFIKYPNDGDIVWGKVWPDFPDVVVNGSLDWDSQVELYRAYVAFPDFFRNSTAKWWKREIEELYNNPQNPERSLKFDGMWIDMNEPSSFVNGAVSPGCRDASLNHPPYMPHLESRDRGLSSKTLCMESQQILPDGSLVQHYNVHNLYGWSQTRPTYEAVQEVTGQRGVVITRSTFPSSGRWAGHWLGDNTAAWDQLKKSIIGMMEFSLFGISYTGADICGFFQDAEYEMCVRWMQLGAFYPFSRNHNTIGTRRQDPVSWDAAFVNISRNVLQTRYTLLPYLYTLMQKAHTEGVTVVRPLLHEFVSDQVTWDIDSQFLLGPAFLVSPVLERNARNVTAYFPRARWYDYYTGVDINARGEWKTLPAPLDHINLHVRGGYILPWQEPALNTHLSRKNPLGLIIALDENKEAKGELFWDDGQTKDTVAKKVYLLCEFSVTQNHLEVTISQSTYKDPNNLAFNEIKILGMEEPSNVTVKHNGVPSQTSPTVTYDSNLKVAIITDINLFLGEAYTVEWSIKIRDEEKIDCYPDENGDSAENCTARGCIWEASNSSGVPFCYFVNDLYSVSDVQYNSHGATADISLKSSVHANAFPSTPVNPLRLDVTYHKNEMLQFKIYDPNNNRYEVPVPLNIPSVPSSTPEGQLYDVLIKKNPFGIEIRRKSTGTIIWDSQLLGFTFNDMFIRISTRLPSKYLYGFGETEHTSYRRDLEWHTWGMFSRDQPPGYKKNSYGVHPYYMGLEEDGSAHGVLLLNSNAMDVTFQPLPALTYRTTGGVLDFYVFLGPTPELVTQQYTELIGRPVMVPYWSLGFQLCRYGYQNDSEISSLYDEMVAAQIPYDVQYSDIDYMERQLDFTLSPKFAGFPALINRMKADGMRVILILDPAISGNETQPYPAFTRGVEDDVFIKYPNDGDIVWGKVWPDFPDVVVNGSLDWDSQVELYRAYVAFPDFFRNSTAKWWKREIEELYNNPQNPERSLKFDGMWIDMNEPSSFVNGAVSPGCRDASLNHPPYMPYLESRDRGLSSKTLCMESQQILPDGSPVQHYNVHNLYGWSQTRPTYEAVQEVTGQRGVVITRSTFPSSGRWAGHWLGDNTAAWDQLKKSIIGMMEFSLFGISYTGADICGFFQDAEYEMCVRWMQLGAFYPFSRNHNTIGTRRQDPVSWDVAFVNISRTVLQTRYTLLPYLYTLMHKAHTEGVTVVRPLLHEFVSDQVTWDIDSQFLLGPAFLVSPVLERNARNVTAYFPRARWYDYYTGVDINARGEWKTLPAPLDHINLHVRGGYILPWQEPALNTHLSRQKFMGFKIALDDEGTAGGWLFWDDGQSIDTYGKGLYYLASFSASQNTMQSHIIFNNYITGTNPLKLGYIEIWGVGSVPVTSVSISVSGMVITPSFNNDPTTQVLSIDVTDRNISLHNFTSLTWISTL

[10] = system: Rattus norvegicus; assay: Decrease in post prandial glucose level in type 1 diabetic Sprague-Dawley rat model at 60 mg/kg, po administered once daily for 28 days; conditions: time 28.0 day
[11] = Toxicity in STZ-treated diabetic Sprague-Dawley rat model assessed as decrease in body weight at 60 mg/kg, po administered once daily for 28 days; format: organism-based; conditions: in vivo, 672 h, time 28 day
Method in brief: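 Male Sprague-Dawley rats (250–320 g, 8–10 weeks) were made diabetic with a single STZ dose (70 mg/kg ip in 0.1 mmol/L citrate buffer, pH 4.5). Random glucose above 125 mg/dl defined diabetes. Dosing was 60 mg/kg in 0.5% saline by gastric gavage once daily for 4 weeks, n=6 per group, with vehicle controls. Body weight was recorded before and after treatment; mean ± SD, 2-way ANOVA.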

[12] = system: Rattus norvegicus; assay: Antidiabetic activity against STZ-induced type 1 diabetic Sprague-Dawley rat model assessed as decrease in fasting blood glucose level at 60 mg/kg, po administered once daily for 28 days; format: functional, organism-based; conditions: time 28.0 day
Method in brief: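 Male Sprague-Dawley rats (250–320 g, 8–10 weeks) were given STZ 70 mg/kg ip once in 0.1 mmol/L citrate buffer, pH 4.5. Rats with random glucose >125 mg/dl at 4 days were counted diabetic. Dosing was 60 mg/kg in 0.5% saline by gavage once daily for 4 weeks, n=6 per group. After a 6 h fast, tail blood glucose was read by glucometer. Data are mean ± SD; 2-way ANOVA.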

[13] = Inhibition of Saccharomyces cerevisiae alpha-glucosidase using maltose as substrate preincubated for 5 mins followed by substrate addition and measured after 15 mins by LC-TQ-MS/MS analysis
[14] = Inhibition of Wistar rat intestinal maltase assessed as reduction in released D-glucose level using maltose as substrate by colorimetric assay; format: tissue-based, Intestine
[15] = Inhibition of Saccharomyces cerevisiae alpha-glucosidase assessed as reduction in p-nitrophenol release using p-nitrophenyl glycoside as substrate by spectrophotometric analysis
[16] = Inhibition of Saccharomyces cerevisiae alpha-glucosidase assessed as reduction in p-nitrophenol liberation using PNPG as substrate preincubated with substrate for 5 mins followed by incubation with enzyme for 5 mins

Compound | IC50 [1] [µM] | inhibition [2] [%] | inhibition [3] [%] | IC50 [5] [µM] | IC50 [6] [µM] | further results
Cc1cc2c(c(=O)[nH]1)C(=O)O/C2=C\c1ccc(CO)n1-c1ccc(Cl)cc1 | 21.9 | < 50 | < 50 |  |  | 
Oc1cc(O)cc(/C=C/c2cc(O)c(O)c(O)c2)c1 | 31.1 | < 50 | < 50 |  |  | 
C#CCn1c(/C=C2\OC(=O)c3c2cc(C)[nH]c3=O)ccc1CO |  | < 50 | < 50 |  |  | inhibition [4]: < 50%
O=c1c2cc(O)c(O)cc2oc2cc(O)cc(O)c12 | 62.3 | < 50 | < 50 |  |  | 
Cc1ccc(S(=O)(=O)Nc2ccc(C(=O)/C=C/c3ccc(O)c(O)c3)cc2)cc1 | 82.7 |  |  | 91 | 105 | 
OC[C@@H]1[C@@H](O)[C@H](O)[C@H]2[C@H](O)[C@@H](O)CN21 [CASUARINE] | 41.1 |  |  | 82 | 51 | IC50 [7]: 1.2 µM; IC50 [8]: 0.7 µM
Cc1cc2c(c(=O)[nH]1)C(=O)O/C2=C\c1ccc(CO)n1-c1ccc(O)cc1 | 33.3 | < 50 |  | 21.7 |  | 
OC[C@@H]1N[C@@H](c2ccc(O)cc2)[C@H](O)[C@H]1O | 25.2 |  |  | 41 | 28 | IC50 [9]: 9.3 µM
C[C@H]1O[C@H](O[C@H]2[C@H](O)[C@@H](O)[C@@H](O[C@H]3[C@H](O)[C@@H](O)C(O)O[C@@H]3CO)O[C@@H]2CO)[C@H](O)[C@@H](O)[C@@H]1N[C@H]1C=C(CO)[C@@H](O)[C@H](O)[C@H]1O (stereo partly specified) [ACARBOSE] | 2.1 |  |  |  |  | inhibition [10]: inactive; Activity [11]: Non-Toxic; Activity [12]: Active
Cc1cc2c(c(=O)[nH]1)C(=O)O/C2=C\c1ccc(CO)n1-c1ccccc1C |  | < 50 | < 50 |  |  | inhibition [4]: < 50%
Cc1cc2c(c(=O)[nH]1)C(=O)O/C2=C\c1ccc(CO)n1CCc1c[nH]c2ccccc12 | 4.4 | < 50 |  | 12.9 |  | 
Cc1cc(O)c2c(c1)C(=O)c1cc(O)cc(O)c1C2=O [EMODIN] | 26.4 | < 50 |  | 32 |  | IC50 [13]: 4.12 µM
C=CC(C)(C)c1c2c(c(O)c3c(=O)c4ccc(O)c(O)c4oc13)C=CC(C)(C)O2 [MACLURAXANTHONE] | 62.3 | < 50 | < 50 |  |  | 
O=C1c2cccc(O)c2C(=O)c2c(O)cc(CO)cc21 [ALOE-EMODIN] | 26.4 | < 50 |  | 32 |  | IC50 [13]: 4.56 µM
Cc1cc2c(c(=O)[nH]1)C(=O)O/C2=C\c1ccc(CO)n1Cc1ccccc1 | 20.8 |  |  | 51.1 | 92.3 | 
Cc1cc2c(c(=O)[nH]1)C(=O)O/C2=C\c1ccc(CO)n1CCc1ccccc1 |  | < 50 | < 50 |  |  | inhibition [4]: < 50%
Cc1cc2c(c(=O)[nH]1)C(=O)O/C2=C\c1ccc(CO)n1-c1ccccc1 | 27.4 |  |  | 38.4 | 61.4 | 
O=C1Nc2cc(Cl)ccc2/C1=C/c1ccc(O)c(O)c1 | 15 |  |  | 65 | 28 | 

Compound | IC50 [1] [µM] | inhibition [2] [%] | inhibition [3] [%] | IC50 [5] [µM] | IC50 [6] [µM] | further results
CC(C)=CCc1cc(C(=O)/C=C/c2ccc(O)c(O)c2)c(O)cc1O [BROUSSOCHALCONE A] | 101 | < 50 | < 50 |  |  | 
O=C(N/N=C/c1ccc(Cl)cc1)c1ccc(-c2nc3ccccc3s2)cc1 | 20.5 |  | < 50 |  | 15 | 
Cc1ccc(S(=O)(=O)Nc2cccc(C(=O)/C=C/c3ccc(O)c(O)c3)c2)cc1 | 82.7 |  |  | 91 | 105 | 
CC(C)=CCc1cc(-c2oc3cc(O)c(CC=C(C)C)c(O)c3c(=O)c2O)cc(O)c1O [BROUSSONOL E] | 85.9 | < 50 |  | 89 |  | 
C=CC(C)(C)c1c(O)cc2oc3c(CC=C(C)C)c(O)c(O)cc3c(=O)c2c1O [CUDRAXANTHONE L] | 62.3 | < 50 | < 50 |  |  | 
O=C1Nc2cc(Cl)ccc2/C1=C/c1ccccc1[N+](=O)[O-] | 15 |  |  | 65 | 28 | 
COc1ccc([C@@H]2N[C@@H](CO)[C@H](O)[C@H]2O)cc1O [L-RADICAMINE A] | 25.2 |  |  | 41 | 28 | IC50 [9]: 6.7 µM
CC(C)c1ccc(/C=C2\C(=O)Nc3cc(Cl)ccc32)cc1 | 15 |  |  | 65 | 28 | 
Cc1ccc(S(=O)(=O)Nc2ccc(C(=O)/C=C/c3ccc(O)cc3)cc2)cc1 | 82.7 |  |  | 91 | 105 | 
OCc1ccc2n1C[C@@H](c1ccc(O)cc1)OC2 | 5.01 |  |  | 21 | 14 | 
OC[C@H]1NC[C@@H](O)[C@@H]1O | 58 | < 50 |  |  |  | IC50 [14]: 5.8 µM; IC50 [15]: 0.15 µM
O=C(O)c1cc(O)c2c(c1)C(=O)c1cccc(O)c1C2=O [RHEIN] | 26.4 | < 50 |  | 32 |  | IC50 [13]: 5.68 µM
Cc1cc2c(c(=O)[nH]1)C(=O)O/C2=C\c1ccc(CO)n1-c1ccc(F)cc1 | 20.7 | < 50 | < 50 |  |  | 
Cc1ccc(S(=O)(=O)Nc2cccc(C(=O)/C=C/c3ccc(O)cc3)c2)cc1 | 82.7 |  |  | 91 | 105 | 
O=c1c(-c2ccc(O)cc2)coc2cc(O)cc(O)c12 [GENISTEIN] | 81 |  |  | 54 | 49 | IC50 [16]: 7 µM
C=CCn1c(/C=C2\OC(=O)c3c2cc(C)[nH]c3=O)ccc1CO |  | < 50 | < 50 |  |  | inhibition [4]: < 50%
COc1cc(O)c2c(c1)C(=O)c1cc(C)cc(O)c1C2=O [PHYSCION] | 26.4 | < 50 |  | 32 |  | IC50 [13]: 5.32 µM
